Source: PubChem BioAssay
Active and inactive are the calls of the source.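 The calls were made as follows, unless noted: active = Her2 level under about 52% in both replicate screens, with viability over 70% of control (limit read from the data); inconclusive = Her2 under the limit in one screen only, or viability under 70%; inactive = Her2 level above the set limit.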

Tests used:
[1] = reducers of endogenous Her2 protein level, primary screen, SKBR3 breast tumor cells, AlphaScreen, ATP viability (AID 461); conditions: 18-24 h, measured here: SKBR3 viability, ATP luminescence, at 10 µM;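 as to Her2 level: lower value means less Her2 protein in the cells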;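 as to viability: percent of carrier control wells set as 100% viability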
[2] = target: Receptor tyrosine-protein kinase erbB-2 (Homo sapiens) (UniProt P04626); experiment: as above; conditions: 18-24 h, at 10 µM, stronger effect = lower value
Sequence of Receptor tyrosine-protein kinase erbB-2 (Homo sapiens) (P04626 whole entry, looked up): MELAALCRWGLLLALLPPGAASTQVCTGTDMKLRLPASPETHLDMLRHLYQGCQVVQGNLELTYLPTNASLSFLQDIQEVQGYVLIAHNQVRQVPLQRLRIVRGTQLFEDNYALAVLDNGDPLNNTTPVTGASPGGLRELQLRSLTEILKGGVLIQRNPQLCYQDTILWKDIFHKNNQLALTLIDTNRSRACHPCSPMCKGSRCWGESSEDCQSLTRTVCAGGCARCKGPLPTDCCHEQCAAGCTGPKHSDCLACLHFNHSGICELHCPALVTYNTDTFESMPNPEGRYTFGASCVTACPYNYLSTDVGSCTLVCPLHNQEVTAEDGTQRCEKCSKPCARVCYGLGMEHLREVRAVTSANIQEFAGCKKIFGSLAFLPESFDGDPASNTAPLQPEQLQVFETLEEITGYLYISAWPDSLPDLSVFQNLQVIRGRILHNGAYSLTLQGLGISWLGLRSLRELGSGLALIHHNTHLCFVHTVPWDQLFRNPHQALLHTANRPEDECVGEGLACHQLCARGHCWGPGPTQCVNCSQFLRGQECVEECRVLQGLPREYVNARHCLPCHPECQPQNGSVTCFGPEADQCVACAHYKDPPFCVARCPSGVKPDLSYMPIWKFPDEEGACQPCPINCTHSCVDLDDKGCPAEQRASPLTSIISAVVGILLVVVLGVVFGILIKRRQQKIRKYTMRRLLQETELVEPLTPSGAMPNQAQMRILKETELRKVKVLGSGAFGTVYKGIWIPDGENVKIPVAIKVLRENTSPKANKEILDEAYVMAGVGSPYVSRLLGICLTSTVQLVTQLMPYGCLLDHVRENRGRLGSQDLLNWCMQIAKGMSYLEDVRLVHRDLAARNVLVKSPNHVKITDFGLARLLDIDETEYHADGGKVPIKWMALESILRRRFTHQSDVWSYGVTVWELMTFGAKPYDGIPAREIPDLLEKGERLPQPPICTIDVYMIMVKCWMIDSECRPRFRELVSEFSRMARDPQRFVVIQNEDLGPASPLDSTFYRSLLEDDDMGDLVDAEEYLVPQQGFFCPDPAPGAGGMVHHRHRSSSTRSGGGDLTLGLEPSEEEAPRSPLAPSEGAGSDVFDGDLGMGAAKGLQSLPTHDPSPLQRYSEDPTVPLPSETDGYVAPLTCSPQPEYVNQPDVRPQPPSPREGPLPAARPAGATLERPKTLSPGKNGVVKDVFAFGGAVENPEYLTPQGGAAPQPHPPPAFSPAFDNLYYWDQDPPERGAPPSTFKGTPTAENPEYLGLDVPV

[3] = SK-BR-3 cell growth inhibitors, pilot screen, 24 h, human (AID 572;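 active = viability at or below 10% of carrier control in both of two separate runs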;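 also: compound exposure lasted between 18 and 24 h rather than exactly 24 h; 100% = carrier-treated control wells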); conditions: SK-BR-3 viability, CellTiter-Glo luminescence, at 10 µM, stronger effect = lower value
[4] = HUVEC growth inhibition – cell-based, human, primary screen (AID 575;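 active = viability at or below 30% in both replicate assays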;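 also: 100% = median of untreated cell wells with 0.1% DMSO on each plate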); conditions: HUVEC proliferation, CellTiter-Glo luminescence, 72 h; at 10 µM; stronger effect = lower value
In short: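 Test system: primary human umbilical vein endothelial cells; medium: endothelial basal medium with 2% FBS plus growth supplements; dosing: 10 µM compound only; times: 72 h treatment at 37 °C; signal: CTG luminescence; read-out: % viability relative to median vehicle-well signal on each plate; control set: vehicle and MePR control wells; plate: 384-well, collagen-coated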

[5] = growth inhibitors of H69AR lung tumor, primary screen, human, duplicate replicates (AID 580;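 active = viability at or under a set limit in both replicates, limit being median viability minus 3 SD, cut at about 48% in these data, passing the limit was not always enough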;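 also: 100% = mean luminescence of untreated wells and 0% = no signal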); conditions: H69AR lung tumor cells viability, ATP luminescence, 72 h; at 10 µM; stronger effect = lower value
[6] = reversal of MRP1-mediated doxorubicin resistance, pilot screen, H69AR cells, doxorubicin co-treatment (AID 601;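 active = viability loss from added drug above about 55%, and viability with drug at most 40%, in both replicates, limit read from the data, passing the limit was not always enough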); conditions: CellTiter-Glo, 72 h, at 10 µM; for differential viability (reversal): stronger effect = higher value
[7] = 384-well plate pilot, post-Golgi transport modulator project, inhibition of yeast transport mutant growth (AID 636; in the data active = inhibition above about 31%); conditions: absorbance 615 nm, about 18 h, stronger effect = higher value
[8] = growth suppression of yeast trafficking mutant, preliminary HTS, modulators of trafficking downstream of Golgi apparatus project, 1536-format plate, OD 615 nm (AID 637; in the data active = inhibition above about 30%); conditions: yeast transport mutant growth, absorbance 615 nm, 18 h; stronger effect = higher value
[9] = H69AR cells + 2 uM doxorubicin, measured here: viability with 2 uM doxorubicin, stronger effect = lower value
[10] = H69AR cells, compound alone cytotoxicity

Structure (SMILES) | viability [1] [%] | Her2 level [2] | viability [3] | viability [4] | viability [5] | differential viability (reversal) ([6]; H69AR cells + 2 uM doxorubicin) | viability [6, 9] [%] | viability [6, 10] [%] | inhibition [7] | inhibition [8]
CC(C)CNC(=O)C1C2C=CC(C2)C1C(=O)O (stereo not given) | 96 | 96% (inactive) | 96% (inactive) | 108% (inactive) | 111% (inactive) | 9.12% (inactive) | 102 | 111 | -1.33% (inactive) | -1.77% (inactive)
CCOc1ccccc1N1CCN(c2nc(N)c(C#N)c(CC#N)c2C#N)CC1 | 108 | 74.5% (inactive) | 108% (inactive) | 70.7% (inactive) | 61.7% (inactive) | -22.8% (inactive) | 84.5 | 61.7 | -4.34% (inactive) | 5.64% (inactive)
Cc1nnc(SCC(=O)N2c3ccccc3CC2C)s1 (stereo not given) | 105 | 106% (inactive) | 105% (inactive) | 99.3% (inactive) | 92% (inactive) | -0.71% (inactive) | 92.7 | 92 | -1.73% (inactive) | 0.81% (inactive)
C=C(Cl)COC(=O)[C@H]1C2C=CC(C2)C1C(=O)O (stereo not given in full) | 99.5 | 120% (inactive) | 99.5% (inactive) | 106% (inactive) | 101% (inactive) | 3.48% (inactive) | 98 | 101 | -2.8% (inactive) | -6.67% (inactive)
Cc1cc(S(=O)(=O)NC2CCCCC2)ccc1OCC(=O)NCc1ccccn1 | 91.5 | 84% (inactive) | 91.5% (inactive) | 105% (inactive) | 99.1% (inactive) | 6.34% (inactive) | 92.8 | 99.1 | -0.53% (inactive) | 4.52% (inactive)
Cc1cc(C(F)F)n2nc(C(=O)Nc3ccc(S(=O)(=O)N4CCCCCC4)cc3)nc2n1 | 74 | 73.5% (inactive) | 74% (inactive) | 83.4% (inactive) | 83.3% (inactive) | -1.62% (inactive) | 84.9 | 83.3 | -3.87% (inactive) | 22.9% (inactive)
Cc1cc(NC(=O)CCC(=O)N(CCc2ccccc2)C(C(=O)NC2CCCC2)c2ccco2)no1 (stereo not given) | 85.5 | 99% (inactive) | 85.5% (inactive) | 79.2% (inactive) | 99.2% (inactive) | 4.1% (inactive) | 95.1 | 99.2 | 1.47% (inactive) | -2.13% (inactive)
O=C(CSc1nnc(-c2cccnc2)o1)Nc1ccccn1 | 92.5 | 102% (inactive) | 92.5% (inactive) | 94% (inactive) | 94.4% (inactive) | 7.92% (inactive) | 86.5 | 94.4 | 0.68% (inactive) | 31.8% (active)
COc1ccc(C(CNC(=O)CN2C(=O)NC3(CC(C)CC(C)(C)C3)C2=O)N2CCOCC2)cc1 (stereo not given) | 94.5 | 108% (inactive) | 94.5% (inactive) | 90.4% (inactive) | 90.5% (inactive) | 1.81% (inactive) | 88.7 | 90.5 | -5.73% (inactive) | -2.62% (inactive)
CCCCOc1ccc(-c2nnn(CC(=O)NCc3ccco3)n2)cc1 | 82.5 | 81% (inactive) | 82.5% (inactive) | 57.3% (inactive) | 23.9% (active) | -30.3% (inactive) | 54.3 | 23.9 | -1.18% (inactive) | 4.1% (inactive)
CCOCC(=O)Nc1sc2c(c1C(=O)OCC)CCCC2 | 89 | 89.5% (inactive) | 89% (inactive) | 54% (inactive) | 90.5% (inactive) | -4.83% (inactive) | 95.3 | 90.5 | 0.13% (inactive) | 1.64% (inactive)
CN1CCCC(OC(=O)COc2ccc(Br)cc2)C1 (stereo not given) | 93.5 | 108% (inactive) | 93.5% (inactive) | 91.4% (inactive) | 89.7% (inactive) | -2.85% (inactive) | 92.5 | 89.7 | -0.8% (inactive) | -1.48% (inactive)
COc1ccc(C2CC(c3ccccc3)Nc3nc(NC(=O)c4cccs4)nn32)cc1 (stereo not given) | 81.5 | 94.5% (inactive) | 81.5% (inactive) | 83.3% (inactive) | 88.3% (inactive) | 4.87% (inactive) | 83.4 | 88.3 | -1.69% (inactive) | -5.08% (inactive)
COc1cccc(-c2nc(CS(=O)CC(=O)NCCCOC(C)C)c(C)o2)c1 (stereo not given) | 102 | 108% (inactive) | 102% (inactive) | 118% (inactive) | 101% (inactive) | 6.34% (inactive) | 95.1 | 101 | -1.6% (inactive) | -6.94% (inactive)
COCCN1C(=O)C(=O)/C(=C(/O)c2cccc(S(=O)(=O)N(C)C)c2)C12C(=O)N(C)c1ccccc12 (stereo not given) | 110 | 91.5% (inactive) | 110% (inactive) | 110% (inactive) | 99.5% (inactive) | 3.6% (inactive) | 95.9 | 99.5 | -7.76% (inactive) | -2.38% (inactive)
COc1ccccc1-c1nnc2sc(-c3ccc(N(C)C)cc3)nn12 | 79.5 | 64% (inactive) | 79.5% (inactive) | 34.5% (inactive) | 23.9% (active) | -15.2% (inactive) | 39.1 | 23.9 | -1.05% (inactive) | 1.09% (inactive)
Cc1ccc(Nc2nc(CSc3nnnn3C)cs2)cc1 | 101 | 96% (inactive) | 101% (inactive) | 95.3% (inactive) | 113% (inactive) | 25.7% (inactive) | 87.4 | 113 | -7.24% (inactive) | -1.45% (inactive)
Cc1ccc(-c2cc(C(=O)NCCN3CCOCC3)no2)cc1 | 86.5 | 120% (inactive) | 86.5% (inactive) | 95.3% (inactive) | 99.8% (inactive) | 12.7% (inactive) | 87 | 99.8 | 3.07% (inactive) | -6.83% (inactive)
O=C(Nc1nnc(COc2ccc(F)cc2)s1)c1cccs1 | 107 | 88.5% (inactive) | 107% (inactive) | 60% (inactive) | 106% (inactive) | 21.3% (inactive) | 84.9 | 106 | -6.93% (inactive) | -0.48% (inactive)
O=[n+]1c2c(n([O-])c3c1CCCC3)CCCC2 | 108 | 91% (inactive) | 108% (inactive) | 93.9% (inactive) | 88.6% (inactive) | -8.33% (inactive) | 96.9 | 88.6 | -0.65% (inactive) | 7.38% (inactive)
C=CCOc1nc(N2CCCC2)nc(N2CCCC2)n1 | 89 | 91% (inactive) | 89% (inactive) | 83.1% (inactive) | 92.7% (inactive) | 11.6% (inactive) | 81.1 | 92.7 | -3.55% (inactive) | -2% (inactive)
O=C(Cn1nnc(-c2cc(Cl)ccc2-n2cnnn2)n1)N1CCCc2ccccc21 | 116 | 99.5% (inactive) | 116% (inactive) | 95.7% (inactive) | 96.4% (inactive) | 9.45% (inactive) | 87 | 96.4 | -2.47% (inactive) | 10.8% (inactive)
Cc1ccc(CN2C(=O)CCC2C(=O)NCCCN2CCC(C)CC2)cc1 (stereo not given) | 98.5 | 88.5% (inactive) | 98.5% (inactive) | 93.7% (inactive) | 103% (inactive) | 2.18% (inactive) | 101 | 103 | -5.73% (inactive) | 6.89% (inactive)
CC(=Nc1ccc(C)c(C)c1)C1=C(O)CCC1=O | 102 | 88.5% (inactive) | 102% (inactive) | 95.1% (inactive) | 94.7% (inactive) | 12% (inactive) | 82.8 | 94.7 | -3.73% (inactive) | -2.46% (inactive)
S=C(c1cccs1)N1CCCC1 | 90.5 | 110% (inactive) | 90.5% (inactive) | 96.7% (inactive) | 100% (inactive) | 11.2% (inactive) | 89.3 | 100 | 0.52% (inactive) | -8.52% (inactive)
O=C(Nc1ccccc1N1CCN(C(=O)c2ccc(Cl)cc2)CC1)c1cc2ccccc2o1 | 69.5 | 79.5% (inactive) | 69.5% (inactive) | 67.8% (inactive) | 85.5% (inactive) | 22.9% (inactive) | 62.6 | 85.5 | 2.53% (inactive) | 0.81% (inactive)
O=S(=O)(NCCc1ccccn1)c1cccs1 | 99 | 93% (inactive) | 99% (inactive) | 97.4% (inactive) | 101% (inactive) | 2.29% (inactive) | 98.3 | 101 | -7.07% (inactive) | 4.1% (inactive)
Cc1cnc(C(=O)OCC(=O)Nc2ccc(Oc3ccccc3)cc2)cn1 | 77 | 102% (inactive) | 77% (inactive) | 91.5% (inactive) | 91.9% (inactive) | 9.6% (inactive) | 82.3 | 91.9 | 5.51% (inactive) | -21.7% (inactive)
